From ChEMBL document CHEMBL5096186, “Design, Synthesis, and Biological Evaluation of Novel Pyrimido[4,5-b]indole Derivatives Against Gram-Negative Multidrug-Resistant Pathogens” (J Med Chem, 2021)
Converted amounts (≈) assume the structure as drawn.

Columns and labels:
Escherichia coli [1] = test: Antibacterial activity against Escherichia coli ATCC 35218 strains 15 1 to 3 assessed as reduction in bacterial growth incubated for 18 to 20 hrs by CLSI based microdilution method; format: functional; conditions: time 18-20 hrs
Summary of the method: (§1)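 CLSI broth microdilution. Compounds in DMSO (levofloxacin and meropenem in water), serial twofold dilutions in broth, 64 to 0.008 μg/mL. […] Results reported as MIC ranges across strains.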

Escherichia coli [2] = test: Antibacterial activity against multidrug resistant wild type Escherichia coli ATCC BAA-2340 assessed as reduction in bacterial growth incubated for 18 to 20 hrs by CLSI based microdilution method; format: functional; conditions: time 18-20 hrs
Summary of the method: (§2)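 Broth microdilution per CLSI. Compounds dissolved in DMSO (levofloxacin and meropenem in water) as 64 μg/mL stock, then serial twofold dilutions in broth giving 64 to 0.008 μg/mL. […] Clinical isolates tested as several strains per group; racemic GP-1 served as positive control; values given as MIC ranges.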

[3] = Metabolic stability in rat liver microsome assessed as elimination half life at 0.1 uM in presence of NADPH incubated upto 60 mins by LC-MS/MS analysis; format: ADME; conditions: liver microsomes, read-out: beta t1/2
Summary of the method: (§3)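 Compound at 0.1 μM final, in 0.01% DMSO with 0.005% BSA. Incubated with rat or human liver microsomes at 0.33 mg/mL in 0.1 M Tris-HCl, pH 7.4, with 5 mM MgCl₂ and 1 mM NADPH, at 37 °C. Samples at 0, 7, 17, 30 and 60 min quenched with cold methanol and analysed by LC-MS/MS. Half-life, Cl_int and MF% derived as previously described.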

Acinetobacter baumannii [4] = test: Antibacterial activity against wild type Acinetobacter baumannii NCTC 13304 assessed as reduction in bacterial growth incubated for 18 to 20 hrs by CLSI based microdilution method; format: functional; conditions: time 18-20 hrs; summary of the method: as §2
[5] = Volume of distribution at the steady state in Sprague-Dawley rat at 4 mg/kg, iv measured upto 24 hrs by LC-MS/MS analysis; format: ADME, organism-based; conditions: in vivo, read-out: Vdss
Summary of the method: (§4)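 Male Sprague-Dawley rats, n = 3 per group, single intravenous dose. For 4 mg/kg: 180–280 g rats, vehicle 5% DMSO + 5% EtOH + 40% PEG300 + 50% saline, blood from the retrobulbar vein at 0.05–24 h. For 5 and 20 mg/kg: 180–300 g rats, vehicle 5% DMSO + 5% solutol + 90% saline, sampled at 0.083–24 h. Plasma quantified by LC/MS/MS. Parameters from mean plasma concentration by noncompartmental analysis; values are mean ± standard deviation.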

Acinetobacter baumannii [6] = test: Antibacterial activity agains OXA23-producing multidrug resistant Acinetobacter baumannii assessed as reduction in bacterial growth incubated for 18 to 20 hrs by CLSI based microdilution method; format: functional; conditions: time 18-20 hrs; summary of the method: as §2
Klebsiella pneumoniae [7] = test: Antibacterial activity agains wild type Klebsiella pneumoniae ATCC BAA-2470 assessed as reduction in bacterial growth incubated for 18 to 20 hrs by CLSI based microdilution method; format: functional; conditions: time 18-20 hrs; summary of the method: as §2
[8] = Metabolic stability in human liver microsome assessed as metabolic bioavailability at 0.1 uM in presence of NADPH incubated upto 60 mins by LC-MS/MS analysis; format: ADME; conditions: liver microsomes; summary of the method: as §3
[9] = Metabolic stability in human liver microsome assessed as elimination half life at 0.1 uM in presence of NADPH incubated upto 60 mins by LC-MS/MS analysis; format: ADME; conditions: liver microsomes, read-out: beta t1/2; summary of the method: as §3
[10] = Metabolic stability in rat liver microsome assessed as intrinsic clearance at 0.1 uM in presence of NADPH incubated upto 60 mins by LC-MS/MS analysis; format: ADME; conditions: microsomes, 1 h; summary of the method: as §3
Escherichia coli [11] = test: Antibacterial activity against ESBL-producing multidrug resistant Escherichia coli assessed as reduction in bacterial growth incubated for 18 to 20 hrs by CLSI based microdilution method; format: functional; conditions: time 18-20 hrs; summary of the method: as §2
[12] = molecular target: hERG (KCNH2) potassium channel (Homo sapiens, UniProt Q12809); test: Inhibition of hERG potassium channel assessed as maximum inhibition rate at 40 uM at -80 mV holding potential incubated for 120 seconds by whole cell-automated voltage clamp analysis assay relative to control; format: toxicity; conditions: time 120 sec
Sequence of hERG (KCNH2) potassium channel (Q12809 whole entry): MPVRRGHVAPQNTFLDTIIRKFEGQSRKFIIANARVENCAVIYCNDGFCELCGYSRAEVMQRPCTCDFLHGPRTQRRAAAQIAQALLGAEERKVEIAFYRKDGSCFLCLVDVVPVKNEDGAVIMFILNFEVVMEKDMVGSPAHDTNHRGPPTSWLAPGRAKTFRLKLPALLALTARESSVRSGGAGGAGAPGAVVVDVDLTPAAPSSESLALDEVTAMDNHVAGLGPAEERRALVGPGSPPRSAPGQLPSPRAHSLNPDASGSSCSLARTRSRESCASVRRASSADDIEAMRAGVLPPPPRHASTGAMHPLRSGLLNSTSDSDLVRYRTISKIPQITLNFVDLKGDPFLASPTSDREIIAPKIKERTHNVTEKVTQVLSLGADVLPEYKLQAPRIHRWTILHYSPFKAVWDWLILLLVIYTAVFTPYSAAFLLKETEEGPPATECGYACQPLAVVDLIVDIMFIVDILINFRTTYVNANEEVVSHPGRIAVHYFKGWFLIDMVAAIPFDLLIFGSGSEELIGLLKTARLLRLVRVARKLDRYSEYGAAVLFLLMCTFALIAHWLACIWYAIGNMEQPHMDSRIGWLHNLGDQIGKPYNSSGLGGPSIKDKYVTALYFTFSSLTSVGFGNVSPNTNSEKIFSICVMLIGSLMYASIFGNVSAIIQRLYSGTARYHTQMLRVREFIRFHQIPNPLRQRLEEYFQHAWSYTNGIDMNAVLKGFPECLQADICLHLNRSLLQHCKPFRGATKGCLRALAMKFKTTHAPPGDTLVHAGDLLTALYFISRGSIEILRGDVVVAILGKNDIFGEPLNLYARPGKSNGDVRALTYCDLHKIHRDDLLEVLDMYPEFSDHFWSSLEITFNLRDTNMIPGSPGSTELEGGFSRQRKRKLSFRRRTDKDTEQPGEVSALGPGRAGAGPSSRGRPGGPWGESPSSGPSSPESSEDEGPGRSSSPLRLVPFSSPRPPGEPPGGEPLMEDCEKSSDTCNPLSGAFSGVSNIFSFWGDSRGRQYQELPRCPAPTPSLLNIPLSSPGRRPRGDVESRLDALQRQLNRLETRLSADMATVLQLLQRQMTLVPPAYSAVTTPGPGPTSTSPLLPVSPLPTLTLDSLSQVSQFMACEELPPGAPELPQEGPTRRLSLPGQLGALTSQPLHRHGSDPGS
Summary of the method: (§5)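 Automated whole-cell patch clamp, holding potential −80 mV. Voltage protocol applied every 20 s. Baseline set with external solution containing 0.1% DMSO and stabilised 3 min. Compound applied until steady state, at least 3 min, then washout. Maximum tested concentration 40 μM, or 3 μM for cisapride as positive control.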

Pseudomonas aeruginosa [13] = test: Antibacterial activity against IMP4-producing multidrug resistant Pseudomonas aeruginosa assessed as reduction in bacterial growth incubated for 18 to 20 hrs by CLSI based microdilution method; format: functional; conditions: time 18-20 hrs; summary of the method: as §2
[14] = Metabolic stability in human liver microsome assessed as intrinsic clearance at 0.1 uM in presence of NADPH incubated upto 60 mins by LC-MS/MS analysis; format: ADME; conditions: microsomes, 1 h; summary of the method: as §3
[15] = MRT in Sprague-Dawley rat at 4 mg/kg, iv measured upto 24 hrs by LC-MS/MS analysis; format: ADME, organism-based; conditions: in vivo; summary of the method: as §4
[16] = Clearance in Sprague-Dawley rat at 4 mg/kg, iv measured upto 24 hrs by LC-MS/MS analysis; format: ADME, organism-based; conditions: in vivo; summary of the method: as §4
Klebsiella pneumoniae [17] = test: Antibacterial activity agains wild type Klebsiella pneumoniae ATCC BAA-1705 assessed as reduction in bacterial growth incubated for 18 to 20 hrs by CLSI based microdilution method; format: functional; conditions: time 18-20 hrs; summary of the method: as §1
Escherichia coli [18] = test: Antibacterial activity against ESBL-producing Escherichia coli ATCC 35218 strains 15 1 to 3 assessed as reduction in bacterial growth incubated for 18 to 20 hrs by CLSI based microdilution method; format: functional; conditions: time 18-20 hrs; summary of the method: as §1
Pseudomonas aeruginosa [19] = test: Antibacterial activity against multidrug resistant Pseudomonas aeruginosa strains 15 1 to 3 assessed as reduction in bacterial growth incubated for 18 to 20 hrs by CLSI based microdilution method; format: functional; conditions: time 18-20 hrs; summary of the method: as §2
Escherichia coli [20] = test: Antibacterial activity against multidrug resistant wild type Escherichia coli NCTC 13353 assessed as reduction in bacterial growth incubated for 18 to 20 hrs by CLSI based microdilution method; format: functional; conditions: time 18-20 hrs; summary of the method: as §2
Pseudomonas aeruginosa [21] = test: Antibacterial activity against wild type Pseudomonas aeruginosa ATCC 27853 assessed as reduction in bacterial growth incubated for 18 to 20 hrs by CLSI based microdilution method; format: functional; conditions: time 18-20 hrs; summary of the method: as §1
[22] = molecular target: Voltage-gated inwardly rectifying potassium channel KCNH2 (Homo sapiens, UniProt Q12809); test: Inhibition of hERG potassium channel assessed as […] at -80 mV holding potential incubated for 120 seconds by whole cell-automated voltage clamp analysis assay; format: toxicity; summary of the method: as §5
Sequence of Voltage-gated inwardly rectifying potassium channel KCNH2 (Q12809 whole entry): as above

[23] = AUC (0 to infinity) in Sprague-Dawley rat at 4 mg/kg, iv measured upto 24 hrs by LC-MS/MS analysis; format: ADME, organism-based; design: time < 24 hrs, dose 4 mg/kg, route iv; conditions: in vivo; summary of the method: as §4
Klebsiella pneumoniae [24] = test: Antibacterial activity against KPC2-producing multidrug resistant Klebsiella pneumoniae assessed as reduction in bacterial growth incubated for 18 to 20 hrs by CLSI based microdilution method; format: functional; conditions: time 18-20 hrs; summary of the method: as §2
[25] = Elimination half life in Sprague-Dawley rat at 4 mg/kg, iv measured upto 24 hrs by LC-MS/MS analysis; format: ADME, organism-based; conditions: in vivo, read-out: beta t1/2 (converted); summary of the method: as §4
Staphylococcus aureus = test: Antibacterial activity against methicillin-sensitive Staphylococcus aureus strains 15 1 to 4 assessed as reduction in bacterial growth incubated for 18 to 20 hrs by CLSI based microdilution method; format: functional; conditions: time 18-20 hrs; summary of the method: as §2
[26] = test system: Staphylococcus epidermidis; test: Antibacterial activity against methicillin-sensitive Staphylococcus epidermidis strains 15 1 to 4 assessed as reduction in bacterial growth incubated for 18 to 20 hrs by CLSI based microdilution method; format: functional; conditions: time 18-20 hrs; summary of the method: as §2
[27] = Metabolic stability in rat liver microsome assessed as metabolic bioavailability at 0.1 uM in presence of NADPH incubated upto 60 mins by LC-MS/MS analysis; format: ADME; conditions: liver microsomes; summary of the method: as §3

| SMILES | MIC (Escherichia coli [1]) [µg/mL] | MIC (Escherichia coli [2]) [µg/mL] | half-life at 0.1 µM [3] [h] | MIC (Acinetobacter baumannii [4]) [µg/mL] | Vd [5] [L/kg] | MIC (Acinetobacter baumannii [6]) [µg/mL] | MIC (Klebsiella pneumoniae [7]) [µg/mL] | Fh at 1 h, 0.1 µM [8] [%] | half-life at 0.1 µM [9] [h] | CLH [10] [mL/min/g] | MIC (Escherichia coli [11]) [µg/mL] | inhibition at 2 min, 40 µM [12] [%] | MRT [15] [h] | clearance [16] [mL/min/kg] | MIC (Escherichia coli [18]) [µg/mL] | MIC (Pseudomonas aeruginosa [19]) [µg/mL] | AUC(0-inf) [23] [ng·h/mL] | half-life [25] [h] | MIC (Staphylococcus aureus) [µg/mL] | MIC [26] [µg/mL] | further results |
| --- | --- | --- | --- | --- | --- | --- | --- | --- | --- | --- | --- | --- | --- | --- | --- | --- | --- | --- | --- | --- | --- |
| CCC(CN)=C1CN(c2nc(Oc3cnc(C(C)O)nc3)nc3[nH]c4c(NC)cc(F)cc4c23)C1 (stereo unspecified) | 0.25 (≈ 0.522 µM) | 1 (≈ 2.09 µM) | 0.253 | 0.5 (≈ 1.04 µM) | 9.3 | 0.5 (≈ 1.04 µM) | 2 (≈ 4.18 µM) | 33.8 | 0.912 | 138.4 | 0.5 (≈ 1.04 µM) | 36 | 2.1 | 71.5 | 0.5 (≈ 1.04 µM) | 16 (≈ 33.4 µM) | 983 | 2.7 | < 0.008 | < 0.008 | MIC (Pseudomonas aeruginosa [13]): > 8 µg/mL; CLH [14]: 38.4 mL/min/g; MIC (Klebsiella pneumoniae [17]): 8 µg/mL (≈ 16.7 µM); MIC (Escherichia coli [20]): 0.5 µg/mL (≈ 1.04 µM); MIC (Pseudomonas aeruginosa [21]): 4 µg/mL (≈ 8.36 µM); IC50 [22]: > 40 µM; MIC (Klebsiella pneumoniae [24]): 4 µg/mL (≈ 8.36 µM); Fh at 1 h, 0.1 µM [27]: 24.3% |
| CNc1cc(F)cc2c1[nH]c1nc(Oc3cnc(C)nc3)nc(N3CC(=C(C)C(C)N)C3)c12 (racemic) | 0.25 (≈ 0.557 µM) | 0.5 (≈ 1.11 µM) | 0.278 | 0.5 (≈ 1.11 µM) | 12.3 | 0.25 (≈ 0.557 µM) | 2 (≈ 4.46 µM) | 82.2 | 8.23 | 126 | 0.5 (≈ 1.11 µM) | 37 | 4.7 | 44.1 | 0.5 (≈ 1.11 µM) | 1 (≈ 2.23 µM) | 1510 | 5.7 | < 0.008 | < 0.008 | MIC (Pseudomonas aeruginosa [13]): 4 µg/mL (≈ 8.92 µM); CLH [14]: 4.25 mL/min/g; MIC (Klebsiella pneumoniae [17]): 8 µg/mL (≈ 17.8 µM); MIC (Escherichia coli [20]): 0.25 µg/mL (≈ 0.557 µM); MIC (Pseudomonas aeruginosa [21]): 2 µg/mL (≈ 4.46 µM); IC50 [22]: > 40 µM; MIC (Klebsiella pneumoniae [24]): 2 µg/mL (≈ 4.46 µM); Fh at 1 h, 0.1 µM [27]: 26.1% |
| CCC(CO)=C1CN(c2nc(Oc3cnc(C)nc3)nc3[nH]c4c(NC)cc(F)c(F)c4c23)C1 | 32 (≈ 68.5 µM) |  |  |  | 68.4 |  |  |  |  |  |  |  | 8.3 | 141 | 0.25 (≈ 0.535 µM) | > 8 | 517 | 6.5 | < 0.03 | < 0.03 |  |
